ChEMBL document CHEMBL2331506, “Design, synthesis, antiviral and cytostatic evaluation of novel isoxazolidine nucleotide analogues with a carbamoyl linker” (Bioorg Med Chem, 2013)
Calls of active or inactive are those of the source. No rule for the calls is given here.

What was measured:
Influenza A virus [1] = test: Antiviral activity against Influenza A virus H1N1 infected in dog MDCK cells assessed as reduction of virus-induced cytopathogenicity at 250 uM; assay type: functional, organism-based
Procedure, shortened: (§1)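 Confluent cell monolayers were infected with 100 CCID50 of virus while exposed to varying compound concentrations. Cytopathicity was scored once it was complete in untreated infected controls. EC50 was taken as the concentration that reduced virus-induced cytopathogenicity by 50%.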

Feline coronavirus = test: Antiviral activity against Feline coronavirus infected in cat CRFK cells assessed as reduction of virus-induced cytopathogenicity at 250 uM; assay type: functional, organism-based
MDCK = test: Cytotoxicity against dog MDCK cells assessed as alteration of cell morphology up to 100 uM by microscopic analysis; assay type: cell-based, Canis lupus familiaris
Procedure, shortened: (§2)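 Uninfected host-cell cultures were exposed to compound and examined by microscopy. Cytotoxicity was expressed as the minimum cytotoxic concentration (MCC) causing a microscopically detectable alteration of normal cell morphology.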

Punta Toro virus = test: Antiviral activity against Punta Toro virus infected in african green monkey Vero cells assessed as reduction of virus-induced cytopathogenicity at 250 uM; assay type: functional, organism-based
Procedure, shortened: (§3)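 Confluent monolayers (HEL fibroblasts, Vero, or HeLa cells as listed) were infected with 100 CCID50 of virus in the presence of varying compound concentrations. Virus-induced cytopathicity or plaque formation was scored once cytopathicity was complete in untreated infected controls. EC50 was taken as the concentration reducing cytopathogenicity or plaque formation by 50%.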

Vero = test: Cytotoxicity against african green monkey Vero cells assessed as alteration of cell morphology up to 100 uM by microscopic analysis; assay type: cell-based; conditions: chlorocebus sabaeus; procedure, shortened: as §2
Influenza B virus = test: Antiviral activity against Influenza B virus infected in dog MDCK cells assessed as reduction of virus-induced cytopathogenicity at 250 uM; assay type: functional, organism-based; procedure, shortened: as §1
[2] = tested on: Mammalian orthoreovirus 1; test: Antiviral activity against Reovirus 1 infected in african green monkey Vero cells assessed as reduction of virus-induced cytopathogenicity at 250 uM; assay type: functional, organism-based; procedure, shortened: as §3
[3] = Cytotoxicity against cat CRFK cells assessed as alteration of cell morphology up to 100 uM by microscopic analysis; assay type: cell-based, Felis catus; procedure, shortened: as §2
Coxsackievirus B4 = test: Antiviral activity against Coxsackievirus B4 infected in african green monkey Vero cells assessed as reduction of virus-induced cytopathogenicity at 250 uM; assay type: functional, organism-based; procedure, shortened: as §3
Felid alphaherpesvirus 1 = test: Antiviral activity against Feline herpes virus infected in cat CRFK cells assessed as reduction of virus-induced cytopathogenicity at 250 uM; assay type: functional, organism-based
[4] = tested on: Vesicular stomatitis virus; test: Antiviral activity against Vesicular stomatitis virus infected in human HEL cells assessed as reduction of virus-induced cytopathogenicity at 250 uM; assay type: functional, organism-based; procedure, shortened: as §1
[5] = tested on: Human immunodeficiency virus 2; test: Antiviral activity against Human immunodeficiency virus 2 ROD infected in human CEM cells assessed as reduction of virus-induced giant cell formation at 250 uM after 4 to 5 days; assay type: functional, organism-based; conditions: CCRF-CEM
Procedure, shortened: (§4)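 CEM cells at 3 × 10^5 cells/mL were infected with HIV at 100 CCID50 per mL in the presence of compound dilutions. They were held 4–5 days at 37 °C in humidified CO2. Syncytium (giant cell) formation was scored microscopically, and EC50 was taken as the concentration inhibiting giant cell formation by 50%.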

HeLa [6] = test: Cytostatic activity against human HeLa cells assessed as inhibition of cell proliferation after 72 hrs by Coulter counter analysis; assay type: functional, cell-based
Procedure, shortened: (§5)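 Each well received (5–7.5) × 10^4 tumor cells plus compound. L1210 cells grew 48 h and CEM and HeLa cells grew 72 h, at 37 °C in humidified CO2. Cells were then counted electronically, and IC50 was taken as the concentration inhibiting proliferation by 50%.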

Sindbis virus = test: Antiviral activity against Sindbis virus infected in african green monkey Vero cells assessed as reduction of virus-induced cytopathogenicity at 250 uM; assay type: functional, organism-based; procedure, shortened: as §3
[7] = tested on: Vesicular stomatitis virus; test: Antiviral activity against Vesicular stomatitis virus infected in human HeLa cells assessed as reduction of virus-induced cytopathogenicity at 250 uM; assay type: functional, organism-based; procedure, shortened: as §1
Human alphaherpesvirus 1 [8] = test: Antiviral activity against thymidine kinase-deficient, ACV-resistant Herpes simplex virus 1 KOS infected in human HEL cells assessed as reduction of virus-induced cytopathogenicity at 250 uM; assay type: functional, organism-based; procedure, shortened: as §1
HeLa [9] = test: Cytotoxicity against human HeLa cells assessed as alteration of cell morphology up to 100 uM by microscopic analysis; assay type: cell-based; procedure, shortened: as §2
[10] = tested on: Respiratory syncytial virus; test: Antiviral activity against Respiratory syncytial virus long infected in human HeLa cells assessed as reduction of virus-induced cytopathogenicity at 250 uM; assay type: functional, organism-based; procedure, shortened: as §3
CCRF-CEM = test: Cytostatic activity against human CEM cells assessed as inhibition of cell proliferation after 72 hrs by Coulter counter analysis; assay type: functional, cell-based; procedure, shortened: as §5
Human alphaherpesvirus 1 [11] = test: Antiviral activity against Herpes simplex virus 1 KOS infected in human HEL cells assessed as reduction of virus-induced cytopathogenicity at 250 uM; assay type: functional, organism-based; procedure, shortened: as §3
Human alphaherpesvirus 2 = test: Antiviral activity against Herpes simplex virus 2 G infected in human HEL cells assessed as reduction of virus-induced cytopathogenicity at 250 uM; assay type: functional, organism-based; conditions: strain G; procedure, shortened: as §3
HEL = test: Cytotoxicity against human HEL cells assessed as alteration of cell morphology up to 100 uM by microscopic analysis; assay type: cell-based; procedure, shortened: as §2
Human respirovirus 3 = test: Antiviral activity against Parainfluenza virus 3 infected in african green monkey Vero cells assessed as reduction of virus-induced cytopathogenicity at 250 uM; assay type: functional, organism-based; procedure, shortened: as §3
[12] = tested on: Human immunodeficiency virus 1; test: Antiviral activity against Human immunodeficiency virus 1 3B infected in human CEM cells assessed as reduction of virus-induced giant cell formation at 250 uM after 4 to 5 days; assay type: functional, organism-based; conditions: CCRF-CEM; procedure, shortened: as §4
L1210 = test: Cytostatic activity against mouse L1210 cells assessed as inhibition of cell proliferation after 48 hrs by Coulter counter analysis; assay type: functional, cell-based; conditions: L1210, 48 h; procedure, shortened: as §5
Influenza A virus [13] = test: Antiviral activity against Influenza A virus H3N2 infected in dog MDCK cells assessed as reduction of virus-induced cytopathogenicity at 250 uM; assay type: functional, organism-based; procedure, shortened: as §1

| Compound | inhibition (Influenza A virus [1]) | inhibition (Feline coronavirus) | Activity (MDCK) | inhibition (Punta Toro virus) | Activity (Vero) | inhibition (Influenza B virus) | inhibition [2] | Activity [3] | inhibition (Coxsackievirus B4) | inhibition (Felid alphaherpesvirus 1) | inhibition [4] | inhibition [5] | IC50 (HeLa [6]) | inhibition (Sindbis virus) | inhibition [7] | inhibition (Human alphaherpesvirus 1 [8]) | Activity (HeLa [9]) | inhibition [10] | IC50 (CCRF-CEM) | inhibition (Human alphaherpesvirus 1 [11]) | further results |
| --- | --- | --- | --- | --- | --- | --- | --- | --- | --- | --- | --- | --- | --- | --- | --- | --- | --- | --- | --- | --- | --- |
| CCOP(=O)(OCC)[C@H]1C[C@H](C(=O)Nc2ccc(Br)cc2)ON1C (mixture of isomers) | inactive | inactive | Non-toxic | inactive | Non-toxic | inactive | inactive | Non-toxic | inactive | inactive | inactive | inactive | ≥ 250 µM | inactive | inactive | inactive | Non-toxic | inactive | 227 µM | inactive | inhibition (Human alphaherpesvirus 2): inactive; Activity (HEL): Non-toxic; inhibition (Human respirovirus 3): inactive; inhibition [12]: inactive; IC50 (L1210): 177 µM; inhibition (Influenza A virus [13]): inactive |
| CCOP(=O)(OCC)[C@@H]1C[C@H](C(=O)Nc2ccc(Cl)cc2)ON1C (mixture of isomers) | inactive | inactive | Non-toxic | inactive | Non-toxic | inactive | inactive | Non-toxic | inactive | inactive | inactive | inactive | > 250 µM | inactive | inactive | inactive | Non-toxic | inactive | ≥ 250 µM | inactive | inhibition (Human alphaherpesvirus 2): inactive; Activity (HEL): Non-toxic; inhibition (Human respirovirus 3): inactive; inhibition [12]: inactive; IC50 (L1210): 170 µM; inhibition (Influenza A virus [13]): inactive |
| CCOP(=O)(OCC)[C@@H]1C[C@H](C(=O)Nc2cccc(F)c2)ON1C (mixture of isomers) | inactive | inactive | Non-toxic | inactive | Non-toxic | inactive | inactive | Non-toxic | inactive | inactive | inactive | inactive | ≥ 250 µM | inactive | inactive | inactive | Non-toxic | inactive | ≥ 250 µM | inactive | inhibition (Human alphaherpesvirus 2): inactive; Activity (HEL): Non-toxic; inhibition (Human respirovirus 3): inactive; inhibition [12]: inactive; IC50 (L1210): 228 µM; inhibition (Influenza A virus [13]): inactive |
| CCOP(=O)(OCC)[C@H]1C[C@H](C(=O)Nc2cccc(Br)c2)ON1C (racemic) | inactive | inactive | Non-toxic | inactive | Non-toxic | inactive | inactive | Non-toxic | inactive | inactive | inactive | inactive | 180 µM | inactive | inactive | inactive | Non-toxic | inactive | ≥ 250 µM | inactive | inhibition (Human alphaherpesvirus 2): inactive; Activity (HEL): Non-toxic; inhibition (Human respirovirus 3): inactive; inhibition [12]: inactive; IC50 (L1210): > 250 µM; inhibition (Influenza A virus [13]): inactive |
| CCOP(=O)(OCC)[C@H]1C[C@H](C(=O)Nc2ccccc2[N+](=O)[O-])ON1C (mixture of isomers) | inactive | inactive | Non-toxic | inactive | Non-toxic | inactive | inactive | Non-toxic | inactive | inactive | inactive | inactive | > 250 µM | inactive | inactive | inactive | Non-toxic | inactive | ≥ 250 µM | inactive | inhibition (Human alphaherpesvirus 2): inactive; Activity (HEL): Non-toxic; inhibition (Human respirovirus 3): inactive; inhibition [12]: inactive; IC50 (L1210): 168 µM; inhibition (Influenza A virus [13]): inactive |
| CCOP(=O)(OCC)[C@H]1C[C@H](C(=O)Nc2cccc(F)c2)ON1C (mixture of isomers) | inactive | inactive | Non-toxic | inactive | Non-toxic | inactive | inactive | Non-toxic | inactive | inactive | inactive | inactive | > 250 µM | inactive | inactive | inactive | Non-toxic | inactive | > 250 µM | inactive | inhibition (Human alphaherpesvirus 2): inactive; Activity (HEL): Non-toxic; inhibition (Human respirovirus 3): inactive; inhibition [12]: inactive; IC50 (L1210): > 250 µM; inhibition (Influenza A virus [13]): inactive |
| CCOP(=O)(OCC)[C@H]1C[C@H](C(=O)Nc2ccc(Cl)cc2)ON1C (relative stereo) | inactive | inactive | Non-toxic | inactive | Non-toxic | inactive | inactive | Non-toxic | inactive | inactive | inactive | inactive | ≥ 250 µM | inactive | inactive | inactive | Non-toxic | inactive | > 250 µM | inactive | inhibition (Human alphaherpesvirus 2): inactive; Activity (HEL): Non-toxic; inhibition (Human respirovirus 3): inactive; inhibition [12]: inactive; IC50 (L1210): > 250 µM; inhibition (Influenza A virus [13]): inactive |
